Measurements published in ChEMBL document CHEMBL1130158, “Alkyl-substituted amino acid amides and analogous di- and triamines: new non-peptide G protein activators” (J Med Chem, 1997).

Assays:
[1] = tested on: HL-60; experiment: Efficacy expressed as maximal stimulation of GTP hydrolysis in HL-60 membranes at a concentration 7.5 uM; assay type: functional, Homo sapiens
In short: (§1)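 HL-60 cells grown in suspension, differentiated toward neutrophil-like cells with dibutyryl-cAMP (0.2 mM) for 48 h; membranes prepared and steady-state GTP hydrolysis measured with [γ-32P]GTP over increasing compound concentrations. Triplicate determinations, at least three independent experiments. Efficacy = maximal stimulation above basal activity, at the concentration giving maximal stimulation; pEC50 = -log half-maximal concentration, means ± SD.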

[2] = tested on: HL-60; experiment: -log of the half-maximal concentration for stimulation of GTPase in HL-60 membrane; assay type: functional; conditions: Homo sapiens; in short: as §1
[3] = tested on: HL-60; experiment: Efficacy expressed as maximal stimulation of GTP hydrolysis in HL-60 membranes at a concentration 5 uM; assay type: functional, Homo sapiens; in short: as §1
[4] = tested on: HL-60; experiment: Efficacy expressed as maximal stimulation of GTP hydrolysis in HL-60 membranes at a concentration 0.75 uM; assay type: functional, Homo sapiens; in short: as §1
[5] = tested on: HL-60; experiment: -log of the half-maximal concentration for stimulation of GTPase in HL-60 membrane (sensitive to PTX); assay type: functional; conditions: Homo sapiens
In short: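 Differentiated HL-60 cells (dibutyryl-cAMP 0.2 mM, 48 h) incubated overnight with pertussis toxin (200 ng/mL) or left untreated; membranes prepared and steady-state [γ-32P]GTP hydrolysis measured across increasing concentrations. PTX sensitivity judged by comparing treated with control membranes. Triplicates; pEC50 = -log half-maximal concentration, mean ± SD.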

[6] = tested on: HL-60; experiment: Efficacy expressed as maximal stimulation of GTP hydrolysis in HL-60 membranes at a concentration 20 uM; assay type: functional, Homo sapiens; in short: as §1
[7] = tested on: HL-60; experiment: Efficacy expressed as maximal stimulation of GTP hydrolysis in HL-60 membranes at a concentration 3 uM; assay type: functional, Homo sapiens; in short: as §1
[8] = tested on: HL-60; experiment: Efficacy expressed as maximal stimulation of GTP hydrolysis in HL-60 membranes at a concentration 10 uM; assay type: functional, Homo sapiens; in short: as §1
[9] = molecular target: Histamine H1 receptor (Cavia porcellus) (UniProt P31389); experiment: Histamine activity against H1 receptor of guinea pig ileum; assay type: tissue-based
[10] = molecular target: Muscarinic acetylcholine receptor M3 (Cavia porcellus) (UniProt Q8VH26); experiment: Affinity towards Muscarinic acetylcholine receptor M3 in guinea pig ileum; assay type: tissue-based
[11] = molecular target: Histamine H1 receptor (Cavia porcellus) (UniProt P31389); experiment: Histamine activity against Histamine H1 receptor of guinea pig ileum; assay type: tissue-based
[12] = molecular target: Histamine H2 receptor (Cavia porcellus) (UniProt P47747); experiment: Histamine activity against Histamine H2 receptor of guinea pig atrium; assay type: tissue-based; conditions: Cardiac atrium
[13] = molecular target: Histamine H3 receptor (Cavia porcellus) (UniProt Q9JI35); experiment: Histamine activity against Histamine H3 receptor of guinea pig ileum; assay type: tissue-based
[14] = tested on: HL-60; experiment: Efficacy expressed as maximal stimulation of GTP hydrolysis in HL-60 membranes at a concentration 30 uM; assay type: functional, Homo sapiens; in short: as §1
[15] = tested on: HL-60; experiment: Efficacy expressed as maximal stimulation of GTP hydrolysis in HL-60 membranes at a concentration 2 uM; assay type: functional, Homo sapiens; in short: as §1
[16] = tested on: HL-60; experiment: Efficacy expressed as maximal stimulation of GTP hydrolysis in HL-60 membranes at a concentration 300 uM; assay type: functional, Homo sapiens
In short: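 Steady-state GTP hydrolysis of the membranes was measured over increasing compound concentrations in triplicate, across at least three independent experiments. Efficacy is the maximal stimulation above basal activity, with the concentration giving that maximum reported.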

Histamine H1 receptor (Cavia porcellus), sequence (P31389 whole entry): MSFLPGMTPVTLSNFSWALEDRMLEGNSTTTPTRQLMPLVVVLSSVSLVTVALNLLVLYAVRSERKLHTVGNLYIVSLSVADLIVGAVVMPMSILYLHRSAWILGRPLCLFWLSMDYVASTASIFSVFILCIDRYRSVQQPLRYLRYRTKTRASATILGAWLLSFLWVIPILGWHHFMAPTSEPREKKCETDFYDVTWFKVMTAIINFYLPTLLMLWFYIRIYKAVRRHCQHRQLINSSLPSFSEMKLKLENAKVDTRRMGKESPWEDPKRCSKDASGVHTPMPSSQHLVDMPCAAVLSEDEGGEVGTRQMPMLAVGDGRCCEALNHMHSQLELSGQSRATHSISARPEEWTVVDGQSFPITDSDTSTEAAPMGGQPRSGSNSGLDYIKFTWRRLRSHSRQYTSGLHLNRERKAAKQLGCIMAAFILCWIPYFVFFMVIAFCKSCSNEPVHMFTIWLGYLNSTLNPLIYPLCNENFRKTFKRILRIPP
Histamine H2 receptor (Cavia porcellus), sequence (P47747 whole entry): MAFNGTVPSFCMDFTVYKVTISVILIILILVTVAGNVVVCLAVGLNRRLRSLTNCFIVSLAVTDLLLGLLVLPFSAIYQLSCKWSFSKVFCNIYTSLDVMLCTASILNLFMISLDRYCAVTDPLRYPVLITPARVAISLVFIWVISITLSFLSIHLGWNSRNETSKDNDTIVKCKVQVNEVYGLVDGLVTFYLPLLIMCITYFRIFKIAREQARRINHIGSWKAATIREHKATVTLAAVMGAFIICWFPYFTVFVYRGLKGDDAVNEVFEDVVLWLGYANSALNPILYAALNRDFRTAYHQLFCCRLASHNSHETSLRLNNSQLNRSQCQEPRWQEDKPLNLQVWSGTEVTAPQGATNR
Histamine H3 receptor (Cavia porcellus), sequence (Q9JI35 whole entry): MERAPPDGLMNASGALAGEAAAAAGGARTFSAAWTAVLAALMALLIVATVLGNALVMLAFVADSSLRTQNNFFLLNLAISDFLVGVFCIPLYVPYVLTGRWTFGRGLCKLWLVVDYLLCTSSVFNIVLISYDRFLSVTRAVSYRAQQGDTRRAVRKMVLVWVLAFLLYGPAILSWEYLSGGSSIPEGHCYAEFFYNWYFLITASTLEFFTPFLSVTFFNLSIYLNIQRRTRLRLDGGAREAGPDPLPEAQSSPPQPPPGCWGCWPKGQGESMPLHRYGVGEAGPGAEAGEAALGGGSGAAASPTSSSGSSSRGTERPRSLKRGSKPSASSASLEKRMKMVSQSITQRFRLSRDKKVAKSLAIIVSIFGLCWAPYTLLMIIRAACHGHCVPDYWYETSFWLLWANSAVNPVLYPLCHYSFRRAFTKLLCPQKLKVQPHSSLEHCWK
Muscarinic acetylcholine receptor M3 (Cavia porcellus), sequence (Q8VH26 1-587): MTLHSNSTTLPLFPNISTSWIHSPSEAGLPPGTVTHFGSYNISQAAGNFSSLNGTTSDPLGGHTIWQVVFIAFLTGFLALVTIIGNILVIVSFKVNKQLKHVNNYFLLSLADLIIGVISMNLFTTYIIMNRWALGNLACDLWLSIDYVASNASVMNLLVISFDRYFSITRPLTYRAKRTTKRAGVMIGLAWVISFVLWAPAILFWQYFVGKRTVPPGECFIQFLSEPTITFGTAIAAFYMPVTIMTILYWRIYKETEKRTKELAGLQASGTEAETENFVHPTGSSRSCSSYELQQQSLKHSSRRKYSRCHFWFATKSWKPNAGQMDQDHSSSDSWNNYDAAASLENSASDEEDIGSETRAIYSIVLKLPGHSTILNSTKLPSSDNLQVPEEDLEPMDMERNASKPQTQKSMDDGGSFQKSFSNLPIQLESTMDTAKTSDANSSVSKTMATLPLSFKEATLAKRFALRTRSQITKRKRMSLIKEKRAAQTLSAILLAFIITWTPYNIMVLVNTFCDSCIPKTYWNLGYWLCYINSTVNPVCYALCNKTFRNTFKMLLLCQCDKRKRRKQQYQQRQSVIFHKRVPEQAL

CCCCCCCCCCCCNC(=O)[C@@H](N)CCCN=C(N)N
Efficacy [1]: 92% | EC50 [2]: 0.794 µM

CCCCCCCCCCCCNCCN
EC50 [2]: 1 µM | Efficacy [3]: 92%

CCCCCCCCCCCCCCCCNCC(N)CCCCN (stereo unspecified)
Efficacy [4]: 84% | EC50 [5]: 0.251 µM

CCCCCCCCCCCCNC(=O)[C@H](N)CCCCN
EC50 [5]: 0.794 µM | Efficacy [3]: 108%

CCCCCCCCCCCCNC(=O)[C@@H](N)Cc1c[nH]cn1
EC50 [2]: 3.16 µM | Efficacy [6]: 125%

CCCCCCCCCCCCNCCN=C(N)N
Efficacy [1]: 128% | EC50 [2]: 1 µM

CCCCCCCCCCCCCCNC(=O)[C@@H](N)CCCCN
EC50 [5]: 0.501 µM | Efficacy [7]: 100%

CCCCCCCCCCCCCCNCC(N)CCCCN (stereo unspecified)
Efficacy [4]: 117% | EC50 [5]: 0.251 µM

CCCCCCCCCCCCNC(=O)C(N)CCCN (stereo unspecified)
Efficacy [8]: 117% | -Log K [9]: 5.3 | EC50 [2]: 2.51 µM

CCCCCCCCCCCCNC(=O)[C@@H](N)CCCCN [N-DODECYL LYSINE AMIDE]
EC50 [5]: 0.794 µM | Efficacy [3]: 116%

CCCCCCCCCCCCNC(=O)C(N)CN (stereo unspecified)
Efficacy [8]: 131% | EC50 [2]: 2.51 µM

CC[C@H](C)[C@H](N)C(=O)N[C@@H](CC(N)=O)C(=O)N[C@@H](CC(C)C)C(=O)N[C@@H](CCCCN)C(=O)N[C@@H](C)C(=O)N[C@@H](CC(C)C)C(=O)N[C@@H](C)C(=O)N[C@@H](C)C(=O)N[C@@H](CC(C)C)C(=O)N[C@@H](C)C(=O)N[C@@H](CCCCN)C(=O)N[C@@H](CCCCN)C(=O)N[C@H](C(=O)N[C@@H](CC(C)C)C(N)=O)[C@@H](C)CC
EC50 [5]: 3.16 µM | Efficacy [8]: 100%

CCCCCCCCCCCCNCC(N)CCCN (stereo unspecified)
-Log K [10]: 5.2 | -Log K [11]: 5.4 | EC50 [2]: 1 µM | Efficacy [3]: 126% | -Log K [12]: 4.1 | -Log K [13]: < 6

CCCCCCCCCCCCNC(=O)C(N)CCN (stereo unspecified)
Efficacy [8]: 105% | EC50 [2]: 1.26 µM

CCCCCCCCCCCCNC(=O)CNC(=O)CN
EC50 [2]: 5.01 µM | Efficacy [14]: 120%

CCCCCCCCCCCCNC(=O)[C@@H](N)CCC(N)=O
EC50 [2]: 7.94 µM | Efficacy [14]: 110%

CCCCCCCCCCCCNCC(N)CCCCN (stereo unspecified)
EC50 [5]: 0.501 µM | Efficacy [15]: 120%

CCCCCCCCCCCCNC(=O)CN
EC50 [2]: 3.98 µM | Efficacy [6]: 100%

CCCCCCCCCCCCNC(=O)[C@@H](N)CCC/N=C(\N)N[N+](=O)[O-]
Efficacy [16]: 156%

CCCCCCCCCCCCCCCCNC(=O)[C@@H](N)CCCCN [LYCETAMINE]
EC50 [5]: 0.501 µM | Efficacy [15]: 90%

CCCCCCCCCCCCNCC(N)CCN (stereo unspecified)
Efficacy [7]: 128% | EC50 [2]: 0.631 µM
